Source: BindingDB's records for doi:10.1021/np070447m (2008)

Columns and labels:
[1] = target: Mitogen-activated protein kinase kinase kinase 8 (Homo sapiens, UniProt P41279); test: Inhibition of recombinant COT
[2] = target: Serine/threonine-protein kinase PLK1 (Homo sapiens, UniProt P53350); test: Inhibition of recombinant PLK1
[3] = target: RAC-alpha serine/threonine-protein kinase (Homo sapiens, UniProt P31749); test: Inhibition of recombinant AKT1
Procedure, shortened: (§1)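 Purified recombinant kinase, 50 µL reaction. 1 µM [γ-33P]-ATP with substrate; compound added in 10% DMSO. Tested over several concentrations; IC50 in g/mL.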

[4] = target: Vascular endothelial growth factor receptor 2 (Homo sapiens, UniProt P35968); test: Inhibition of recombinant VEGFR2; procedure, shortened: as §1
[5] = target: Receptor tyrosine-protein kinase erbB-2 (Homo sapiens, UniProt P04626); test: Inhibition of recombinant ERBB2
[6] = target: T1, Serine/threonine-protein kinase PLK4 (Homo sapiens, UniProt O00444); test: Inhibition of recombinant SAK
T1 sequence (O00444 whole entry): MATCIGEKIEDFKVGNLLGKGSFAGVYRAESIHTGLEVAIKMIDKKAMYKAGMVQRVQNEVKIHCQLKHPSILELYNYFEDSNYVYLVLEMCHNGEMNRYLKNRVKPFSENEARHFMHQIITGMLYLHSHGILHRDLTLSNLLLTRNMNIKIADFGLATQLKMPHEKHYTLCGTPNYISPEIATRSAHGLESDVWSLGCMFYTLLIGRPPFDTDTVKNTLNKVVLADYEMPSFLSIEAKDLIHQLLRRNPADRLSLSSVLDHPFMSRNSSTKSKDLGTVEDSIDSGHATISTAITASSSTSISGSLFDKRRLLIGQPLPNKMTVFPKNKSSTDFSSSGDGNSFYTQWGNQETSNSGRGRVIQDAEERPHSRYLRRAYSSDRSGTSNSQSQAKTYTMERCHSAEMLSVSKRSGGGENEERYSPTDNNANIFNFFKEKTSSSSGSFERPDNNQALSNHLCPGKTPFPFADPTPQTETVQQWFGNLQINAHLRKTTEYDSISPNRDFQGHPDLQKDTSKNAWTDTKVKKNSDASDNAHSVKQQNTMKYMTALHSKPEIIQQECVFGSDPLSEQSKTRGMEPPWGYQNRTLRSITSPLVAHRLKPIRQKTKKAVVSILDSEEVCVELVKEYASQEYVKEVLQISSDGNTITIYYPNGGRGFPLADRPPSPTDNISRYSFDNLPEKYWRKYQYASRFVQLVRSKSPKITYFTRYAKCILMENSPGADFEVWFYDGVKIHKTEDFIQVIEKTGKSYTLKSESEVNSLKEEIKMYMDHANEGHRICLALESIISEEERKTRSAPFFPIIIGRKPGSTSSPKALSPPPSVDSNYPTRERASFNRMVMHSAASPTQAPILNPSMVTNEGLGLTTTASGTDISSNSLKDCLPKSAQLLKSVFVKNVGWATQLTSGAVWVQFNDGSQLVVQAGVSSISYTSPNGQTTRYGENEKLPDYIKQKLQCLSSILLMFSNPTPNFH

Angiopoietin-1 receptor = Angiopoietin-1 receptor (Homo sapiens, UniProt Q02763); test: Inhibition of recombinant TIE2
Ephrin type-B receptor 4 = target: T2, Ephrin type-B receptor 4 (Homo sapiens, UniProt P54760); test: Inhibition of recombinant EPHB4; procedure, shortened: as §1
T2 sequence (P54760 whole entry): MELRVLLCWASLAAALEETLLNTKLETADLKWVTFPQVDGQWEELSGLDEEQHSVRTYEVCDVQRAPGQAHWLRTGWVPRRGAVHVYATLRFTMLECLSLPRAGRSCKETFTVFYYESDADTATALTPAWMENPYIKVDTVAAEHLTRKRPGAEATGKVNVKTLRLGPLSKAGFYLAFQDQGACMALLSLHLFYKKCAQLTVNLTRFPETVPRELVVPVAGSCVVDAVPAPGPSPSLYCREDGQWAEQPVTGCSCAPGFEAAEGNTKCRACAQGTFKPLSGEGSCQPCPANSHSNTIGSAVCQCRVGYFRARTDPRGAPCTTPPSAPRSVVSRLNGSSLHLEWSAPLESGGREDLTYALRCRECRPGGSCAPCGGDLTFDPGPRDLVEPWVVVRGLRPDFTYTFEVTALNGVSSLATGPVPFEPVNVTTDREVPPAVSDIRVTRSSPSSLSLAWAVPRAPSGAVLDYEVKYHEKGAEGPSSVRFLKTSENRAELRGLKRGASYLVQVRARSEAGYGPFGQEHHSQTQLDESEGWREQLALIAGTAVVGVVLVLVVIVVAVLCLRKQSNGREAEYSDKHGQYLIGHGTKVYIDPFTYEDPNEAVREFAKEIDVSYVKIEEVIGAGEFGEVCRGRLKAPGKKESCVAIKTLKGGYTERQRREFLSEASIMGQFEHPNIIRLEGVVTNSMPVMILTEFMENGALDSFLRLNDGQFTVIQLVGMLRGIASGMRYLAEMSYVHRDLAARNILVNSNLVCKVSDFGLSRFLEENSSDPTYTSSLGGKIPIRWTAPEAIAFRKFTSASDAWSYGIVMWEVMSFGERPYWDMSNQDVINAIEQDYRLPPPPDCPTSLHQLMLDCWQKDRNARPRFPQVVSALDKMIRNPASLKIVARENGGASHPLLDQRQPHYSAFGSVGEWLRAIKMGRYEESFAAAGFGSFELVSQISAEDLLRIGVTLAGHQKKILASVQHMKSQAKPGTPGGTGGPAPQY

Insulin receptor = Insulin receptor (Homo sapiens, UniProt P06213); test: Inhibition of recombinant INSR
[7] = target: Platelet-derived growth factor receptor beta (Homo sapiens, UniProt P09619); test: Inhibition of recombinant PDGFRbeta

Chain of Vascular endothelial growth factor receptor 2 (P35968 whole entry): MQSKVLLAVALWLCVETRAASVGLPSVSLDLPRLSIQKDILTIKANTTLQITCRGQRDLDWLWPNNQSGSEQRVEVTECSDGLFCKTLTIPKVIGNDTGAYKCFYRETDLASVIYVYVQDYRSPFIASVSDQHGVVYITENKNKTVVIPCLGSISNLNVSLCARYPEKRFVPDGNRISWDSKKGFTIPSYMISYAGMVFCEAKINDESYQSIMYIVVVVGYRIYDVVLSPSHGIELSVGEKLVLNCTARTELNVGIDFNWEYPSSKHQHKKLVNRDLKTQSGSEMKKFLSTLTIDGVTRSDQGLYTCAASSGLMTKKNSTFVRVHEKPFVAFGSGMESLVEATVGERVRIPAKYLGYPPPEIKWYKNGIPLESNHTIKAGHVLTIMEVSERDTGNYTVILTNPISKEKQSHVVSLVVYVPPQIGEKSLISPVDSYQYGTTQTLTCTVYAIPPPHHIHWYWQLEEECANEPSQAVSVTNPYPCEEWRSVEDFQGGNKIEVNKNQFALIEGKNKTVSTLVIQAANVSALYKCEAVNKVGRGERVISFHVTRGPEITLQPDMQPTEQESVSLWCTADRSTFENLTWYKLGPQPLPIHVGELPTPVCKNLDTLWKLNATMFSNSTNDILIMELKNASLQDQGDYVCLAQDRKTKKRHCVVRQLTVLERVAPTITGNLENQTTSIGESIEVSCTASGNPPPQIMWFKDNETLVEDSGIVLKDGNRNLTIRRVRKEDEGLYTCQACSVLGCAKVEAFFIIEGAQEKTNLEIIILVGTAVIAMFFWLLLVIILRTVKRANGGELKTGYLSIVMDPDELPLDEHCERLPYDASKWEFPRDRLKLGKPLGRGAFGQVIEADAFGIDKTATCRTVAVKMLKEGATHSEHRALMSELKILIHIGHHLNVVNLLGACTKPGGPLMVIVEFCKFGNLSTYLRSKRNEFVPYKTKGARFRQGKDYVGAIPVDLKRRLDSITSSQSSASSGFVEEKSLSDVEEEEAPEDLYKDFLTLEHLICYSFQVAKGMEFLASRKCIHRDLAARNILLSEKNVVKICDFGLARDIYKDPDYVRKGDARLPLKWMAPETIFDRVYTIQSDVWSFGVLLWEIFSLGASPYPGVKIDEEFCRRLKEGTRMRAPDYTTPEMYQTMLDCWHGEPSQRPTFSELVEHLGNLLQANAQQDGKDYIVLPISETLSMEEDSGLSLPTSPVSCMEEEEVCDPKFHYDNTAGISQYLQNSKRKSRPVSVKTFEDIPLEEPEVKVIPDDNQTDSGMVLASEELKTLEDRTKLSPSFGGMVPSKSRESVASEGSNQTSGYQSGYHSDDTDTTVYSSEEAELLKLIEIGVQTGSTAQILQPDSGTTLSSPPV
Chain of Receptor tyrosine-protein kinase erbB-2 (P04626 whole entry): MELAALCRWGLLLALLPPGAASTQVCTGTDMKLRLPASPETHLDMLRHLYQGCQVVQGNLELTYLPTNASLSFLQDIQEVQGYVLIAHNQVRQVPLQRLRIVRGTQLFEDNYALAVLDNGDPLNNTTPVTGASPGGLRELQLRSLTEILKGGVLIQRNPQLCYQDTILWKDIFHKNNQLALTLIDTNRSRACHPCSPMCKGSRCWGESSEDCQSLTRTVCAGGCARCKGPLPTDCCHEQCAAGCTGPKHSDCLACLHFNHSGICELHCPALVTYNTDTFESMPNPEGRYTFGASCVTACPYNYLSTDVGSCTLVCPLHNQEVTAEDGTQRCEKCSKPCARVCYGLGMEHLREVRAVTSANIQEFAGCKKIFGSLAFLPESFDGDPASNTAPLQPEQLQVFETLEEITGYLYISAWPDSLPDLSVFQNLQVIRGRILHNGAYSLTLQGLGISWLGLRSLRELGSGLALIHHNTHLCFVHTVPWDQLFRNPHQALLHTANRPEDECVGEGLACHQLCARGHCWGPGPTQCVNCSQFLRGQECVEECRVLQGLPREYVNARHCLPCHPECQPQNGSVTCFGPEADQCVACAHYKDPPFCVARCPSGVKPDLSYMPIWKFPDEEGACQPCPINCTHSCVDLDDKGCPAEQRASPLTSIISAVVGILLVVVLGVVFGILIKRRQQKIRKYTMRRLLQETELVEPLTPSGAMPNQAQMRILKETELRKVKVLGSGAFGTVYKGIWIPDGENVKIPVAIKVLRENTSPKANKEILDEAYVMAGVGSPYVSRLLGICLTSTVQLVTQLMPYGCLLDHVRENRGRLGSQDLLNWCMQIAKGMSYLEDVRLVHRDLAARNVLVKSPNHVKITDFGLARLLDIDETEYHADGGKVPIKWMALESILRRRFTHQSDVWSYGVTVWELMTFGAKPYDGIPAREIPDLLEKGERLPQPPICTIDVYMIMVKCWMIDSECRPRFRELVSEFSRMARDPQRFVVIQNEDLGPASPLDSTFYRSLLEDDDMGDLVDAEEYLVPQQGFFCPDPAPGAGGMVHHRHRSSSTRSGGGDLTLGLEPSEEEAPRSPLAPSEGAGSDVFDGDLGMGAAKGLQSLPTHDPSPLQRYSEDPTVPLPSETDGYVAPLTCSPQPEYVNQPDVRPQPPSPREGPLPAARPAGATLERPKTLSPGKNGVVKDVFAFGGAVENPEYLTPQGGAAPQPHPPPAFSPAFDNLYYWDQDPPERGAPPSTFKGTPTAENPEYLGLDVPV
Chain of RAC-alpha serine/threonine-protein kinase (P31749 whole entry): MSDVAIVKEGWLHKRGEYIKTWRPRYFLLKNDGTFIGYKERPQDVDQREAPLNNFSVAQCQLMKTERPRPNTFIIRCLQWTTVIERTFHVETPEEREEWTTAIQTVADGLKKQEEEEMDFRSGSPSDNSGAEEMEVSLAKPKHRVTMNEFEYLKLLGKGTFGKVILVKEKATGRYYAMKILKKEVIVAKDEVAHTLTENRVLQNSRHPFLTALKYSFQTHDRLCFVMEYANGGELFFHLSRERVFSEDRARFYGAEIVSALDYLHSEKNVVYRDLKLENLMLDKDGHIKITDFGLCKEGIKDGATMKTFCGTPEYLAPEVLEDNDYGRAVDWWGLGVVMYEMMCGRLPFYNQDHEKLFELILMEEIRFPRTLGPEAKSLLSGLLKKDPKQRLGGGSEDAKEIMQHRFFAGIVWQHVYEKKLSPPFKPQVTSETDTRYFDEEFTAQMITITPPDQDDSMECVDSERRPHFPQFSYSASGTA
Chain of Mitogen-activated protein kinase kinase kinase 8 (P41279 whole entry): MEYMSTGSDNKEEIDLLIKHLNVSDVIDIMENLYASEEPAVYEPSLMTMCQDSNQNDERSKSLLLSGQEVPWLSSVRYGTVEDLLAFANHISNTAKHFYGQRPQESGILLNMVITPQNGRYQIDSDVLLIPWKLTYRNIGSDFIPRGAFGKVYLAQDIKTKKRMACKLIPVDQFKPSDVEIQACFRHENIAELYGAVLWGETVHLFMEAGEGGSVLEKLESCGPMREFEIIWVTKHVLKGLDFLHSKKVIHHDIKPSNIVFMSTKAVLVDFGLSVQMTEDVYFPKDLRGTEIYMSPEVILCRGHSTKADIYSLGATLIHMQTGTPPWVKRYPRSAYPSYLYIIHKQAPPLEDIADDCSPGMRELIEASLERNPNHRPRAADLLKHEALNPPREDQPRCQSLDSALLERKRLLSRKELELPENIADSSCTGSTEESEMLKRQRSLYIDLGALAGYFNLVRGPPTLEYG
Chain of Serine/threonine-protein kinase PLK1 (P53350 whole entry): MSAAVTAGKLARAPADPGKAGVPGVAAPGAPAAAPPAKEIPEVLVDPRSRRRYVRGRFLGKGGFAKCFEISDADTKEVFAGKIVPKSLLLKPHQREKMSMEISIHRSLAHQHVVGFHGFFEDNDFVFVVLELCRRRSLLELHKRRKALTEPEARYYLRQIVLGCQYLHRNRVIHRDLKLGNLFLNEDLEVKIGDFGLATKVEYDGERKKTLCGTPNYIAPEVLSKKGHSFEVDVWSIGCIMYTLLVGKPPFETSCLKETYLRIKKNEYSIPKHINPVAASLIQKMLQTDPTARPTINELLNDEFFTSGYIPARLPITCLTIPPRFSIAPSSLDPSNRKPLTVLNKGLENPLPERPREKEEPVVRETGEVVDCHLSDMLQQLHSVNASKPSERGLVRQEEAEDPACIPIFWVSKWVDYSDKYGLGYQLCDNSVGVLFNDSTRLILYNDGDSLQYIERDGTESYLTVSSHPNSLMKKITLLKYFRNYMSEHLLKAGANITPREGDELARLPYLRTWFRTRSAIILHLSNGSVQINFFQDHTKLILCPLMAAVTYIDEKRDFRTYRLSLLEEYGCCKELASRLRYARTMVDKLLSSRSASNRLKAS

Row | Structure (SMILES) | IC50 [1] | IC50 [2] | IC50 [3] | IC50 [4] | IC50 [5] | IC50 [6] | IC50 (Angiopoietin-1 receptor) | IC50 (Ephrin type-B receptor 4) | IC50 (Insulin receptor) | IC50 [7]
1 | COc1cc(O)c2c(c1)C1(OC2=O)C(=O)C(=O)CC1C (stereo not drawn) [TALAROFLAVONE] | > 36.2 µM | > 36.2 µM | > 36.2 µM | > 36.2 µM | > 36.2 µM | > 36.2 µM | > 36.2 µM | > 36.2 µM | – | –
2 | COc1cc(O)c2c(c1)-c1cc(O)c(O)cc1COC2=O [Alterlactone] | > 34.6 µM | > 34.6 µM | > 34.6 µM | > 34.6 µM | > 34.6 µM | > 34.6 µM | > 34.6 µM | > 34.6 µM | > 34.6 µM | > 34.6 µM
